According to PubChem BioAssay AID623885 (Vanderbilt Specialized Chemistry Center, 2012):
Activity calls are given as the source filed them.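 The calls were made as follows: active = mean half-maximal effective concentration under 30 µM; inactive = the rest.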

molecular target: Metabotropic glutamate receptor 3 (Rattus norvegicus) (UniProt P31422); experiment: inhibition of glutamate response at mGlu3 – thallium flux, HEK/GIRK cells, rat, dose response (AID 623885); details: HEK293 GIRK rat mGlu3, thallium flux fluorescence; at 30 µM (top of the series)
Method in brief: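 System: HEK cells stably co-expressing GIRK channels, M4 muscarinic receptor, rat mGlu3 / Medium: HEPES-buffered HBSS / Incubation: dye loading 1 h room temperature, compounds ~2.5 min / Measured by: thallium influx through GIRK, FluoZin-2 AM fluorescence / Probe or stimulus: thallium buffer ± agonist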

Metabotropic glutamate receptor 3 (Rattus norvegicus), sequence (P31422 whole entry, looked up): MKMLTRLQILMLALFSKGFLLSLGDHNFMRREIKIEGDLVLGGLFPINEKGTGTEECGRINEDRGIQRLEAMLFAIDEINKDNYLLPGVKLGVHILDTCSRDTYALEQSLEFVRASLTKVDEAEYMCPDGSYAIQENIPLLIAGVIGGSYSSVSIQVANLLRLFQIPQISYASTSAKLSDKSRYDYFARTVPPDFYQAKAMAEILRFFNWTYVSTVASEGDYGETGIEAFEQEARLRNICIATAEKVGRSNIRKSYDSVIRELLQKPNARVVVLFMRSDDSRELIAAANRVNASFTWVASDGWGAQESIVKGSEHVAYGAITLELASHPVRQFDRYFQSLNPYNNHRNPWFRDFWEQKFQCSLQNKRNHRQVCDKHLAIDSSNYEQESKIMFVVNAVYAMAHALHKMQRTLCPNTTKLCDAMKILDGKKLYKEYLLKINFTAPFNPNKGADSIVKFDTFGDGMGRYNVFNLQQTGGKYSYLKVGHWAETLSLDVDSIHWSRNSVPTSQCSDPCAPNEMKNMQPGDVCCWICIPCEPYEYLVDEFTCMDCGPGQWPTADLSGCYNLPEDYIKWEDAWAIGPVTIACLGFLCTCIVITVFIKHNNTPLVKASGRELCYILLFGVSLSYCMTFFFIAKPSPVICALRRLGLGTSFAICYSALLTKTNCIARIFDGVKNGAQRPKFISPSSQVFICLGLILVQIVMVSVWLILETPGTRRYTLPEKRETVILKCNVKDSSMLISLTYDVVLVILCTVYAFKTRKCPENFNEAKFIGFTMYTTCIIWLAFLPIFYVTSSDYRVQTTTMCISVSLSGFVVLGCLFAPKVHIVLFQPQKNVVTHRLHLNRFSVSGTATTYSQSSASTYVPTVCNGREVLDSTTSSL

Row | Structure (SMILES) | percent of glutamate max response
1 | CCc1ccc(C#Cc2ccc(C(=O)N3CCC(O)CC3)cc2)cc1 | 62
2 | CCOC(=O)C#Cc1ccc(C(=O)N2CCC(O)CC2)cc1 | inactive
3 | CC(C)(C)NC(=O)CN1CCc2cc(C#Cc3ccccc3)ccc2C1=O | 51.4
4 | O=C(c1ccc(C#CCOCC2CO2)cc1)N1CCC(O)CC1 (stereo not given) | inactive
5 | COc1ccc(C#Cc2ccc(C(=O)NC3CCC3)cc2)cc1 | inactive
6 | COc1ccc(C#Cc2ccc(C(=O)NCCCCO)cc2)cc1 | inactive
7 | CN(C)CC#Cc1ccc(C(=O)N2CCC(O)CC2)cc1 | inactive
8 | COc1ccc(C#Cc2ccc(C(=O)N[C@H](C)C(C)C)cc2)cc1 | inactive
9 | O=C(c1ccc(C#CCCCCO)cc1)N1CCC(O)CC1 | inactive
10 | CCC(N)(C#Cc1ccc(C(=O)N2CCC(O)CC2)cc1)CC | inactive
